Most compounds without a hit are left out; they make up all but 1.8% or so of the library.
CHRM4 agonist: human M4 muscarinic receptor agonists, primary screen, CHO-K1 cells, Fluo-8 calcium fluorescence | Muscarinic acetylcholine receptor M4 (Homo sapiens), P08173 | CHO-K1 hM4/Gqi5; vehicle 0%, full acetylcholine response 100% | activation, % at 3 µM | actives 0.14% (n = 360,000);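 active = activation above the run mean over all test wells plus 3 SD, cut at about 32% in these data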;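 also: peak over basal fluorescence ratio per well then scaled between controls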
CHRM5 antagonist: human M5 muscarinic receptor antagonists, primary screen, CHO cells, Fluo-8 calcium fluorescence; CHO-hM5 cells, ACh EC80; AID 624040, 2012; actives 0.59% (n = 360,000); inhibition, % at 3 µM; Muscarinic acetylcholine receptor M5 (Homo sapiens), P08912;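 active = inhibition above a per-plate cutoff, the mean of that plate's test compounds plus 3 SD, cut at about 27% in these data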
Target sequence (P08912 whole entry, looked up): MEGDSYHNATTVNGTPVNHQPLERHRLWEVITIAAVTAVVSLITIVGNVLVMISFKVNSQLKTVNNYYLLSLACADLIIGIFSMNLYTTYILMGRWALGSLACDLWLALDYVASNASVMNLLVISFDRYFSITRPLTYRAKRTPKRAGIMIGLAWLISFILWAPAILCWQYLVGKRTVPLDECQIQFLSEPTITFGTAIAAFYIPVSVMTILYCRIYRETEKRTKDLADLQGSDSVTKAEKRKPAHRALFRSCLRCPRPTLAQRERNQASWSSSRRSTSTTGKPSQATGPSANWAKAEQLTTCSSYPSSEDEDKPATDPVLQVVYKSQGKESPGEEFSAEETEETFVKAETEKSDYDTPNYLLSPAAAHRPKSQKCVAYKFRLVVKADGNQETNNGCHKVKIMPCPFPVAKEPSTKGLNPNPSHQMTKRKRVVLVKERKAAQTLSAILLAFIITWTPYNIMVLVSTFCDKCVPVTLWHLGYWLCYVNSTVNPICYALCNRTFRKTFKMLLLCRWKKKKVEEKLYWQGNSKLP
CHRM4 antagonist: human M4 muscarinic receptor antagonists, primary screen, CHO cells, Fluo-8 calcium fluorescence | actives 0.73% (n = 360,000) | inhibition, % at 3 µM | CHO-hM4 cells, ACh EC80;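 active = inhibition above its plate's cutoff, the mean inhibition of sample wells plus 3 SD, cut at about 27% in these data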
M5 ag: human M5 muscarinic receptor agonists, primary screen, CHO-K1 cells, Fluo-8 calcium fluorescence. Muscarinic acetylcholine receptor M5 (Homo sapiens), P08912. CHO-K1 hM5 cells; 0% DMSO wells, 100% maximal acetylcholine response. activation, % at 3 µM. actives 0.19% (n = 360,000);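 active = activation above the run's mean over test compounds plus 3 SD, cut at about 23% in these data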;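 also: signal is peak over basal fluorescence ratio across the kinetic read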
M5 PAM: human M5 muscarinic receptor positive allosteric modulators, primary screen, CHO-K1 cells, Fluo-8 calcium fluorescence; CHO-K1 hM5, ACh EC20 PAM; 0% = ACh EC20, 100% = ACh EC100; Muscarinic acetylcholine receptor M5 (Homo sapiens), P08912; actives 0.3% (n = 360,000); activation, % at 3 µM;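 active = activation above the run cutoff, the mean activation of all test compounds plus 3 SD, cut at about 18% in these data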
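system = human M5 receptor in CHO-K1 cells | reagent = EC20 acetylcholine as agonist stimulus | compound dosing = single-point, 3 µM nominal | incubation = Fluo-8 loading 80 min at 37 °C plus 30 min room temperature | detection = Fluo-8 calcium dye fluorescence, kinetic read | benchmarks = low control EC20 acetylcholine (0%), high control EC100 acetylcholine (100%)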
CHRM4 PAM: human M4 muscarinic receptor positive allosteric modulators, primary screen, CHO-K1 cells, Fluo-8 calcium fluorescence | CHO-K1 hM4/Gqi5, ACh EC20; 0% = ACh EC20, 100% = maximal ACh | activation, % at 3 µM | actives 0.4% (n = 360,000) | AID 624126, 2012;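 active = activation above its plate's cutoff, the mean activation of sample wells plus 3 SD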
Of the large screens only hits and unclear results are named; the others gave an inactive call.

COc1ccc(-c2ccc(CN3C(C)C(=O)N(Cc4cn(CCC5OCCO5)nn4)CCS3(=O)=O)cc2)cc1OC (configuration not stated)	none
CC(=O)OCC(=O)[C@@]1(O)CC[C@H]2[C@@H]3CCC4=CC(=O)C=C[C@]4(C)[C@H]3[C@@H](O)C[C@@]21C	none
CC(=O)c1cc(C(=O)Nc2ccccc2C(=O)O)oc1C	CHRM4 PAM 31.6
O=C(O)CCC(=O)Nc1sc2c(c1C(=O)Nc1cccc3ccccc13)CCCCC2	none
CCOC(=O)C(=O)c1cn(C2OCC(OC(C)=O)C(OC(C)=O)C2OC(C)=O)c2ccccc12 (configuration not stated)	CHRM4 PAM 22.0
O=C(C1=C[C@H](c2coc3ccccc3c2=O)C[C@H](OCCCCO)O1)N1CCN(Cc2ccccc2)CC1	CHRM5 antagonist 62
O=S(=O)(Nc1ccccc1N1CCOCC1)c1ccc(Cl)cc1	none
CC1(C(=O)NS(=O)(=O)c2ccc(F)cc2F)CCN1C(=O)CC1CCCCC1 (configuration not stated)	none
C(=Cc1c[nH]c2ccccc12)c1nccc2ccccc12	none
NC1=NC[C@H](Cc2ccc(O)cc2)N1CCC12CC3CC(CC(C3)C1)C2	CHRM4 antagonist 46.4
Cc1ccccc1C(=O)NNC(=S)NC(=O)c1ccc(Cl)cc1Cl	CHRM4 agonist 84.0, M5 ag 53.0
NC(=O)c1ccsc1NC(=O)COC(=O)c1ccc(Cl)cc1	none
O=C(Cn1c(=O)cnc2ccccc21)NCC(=O)Nc1ccc(F)c(F)c1	none
CC(C)N(C(=O)C1CC(=O)OC12CCCCC2)C(C)C (configuration not stated)	CHRM4 antagonist 29.5
CN1C(=O)c2ccc(NC(=O)c3ccc(Cl)cc3Cl)cc2C1=O	none
C/C(=N\OCc1ccc(C#N)cc1)c1ccc(S(=O)(=O)N(C)C)cc1	CHRM5 antagonist 27.5
CCC(C)C(NC(=O)C1CCC(C)CC1)C(=O)Nc1ccc(OC)cc1 (configuration not stated)	none
COc1ccc(CNC(=O)C2CCN(S(=O)(=O)c3ccc4c(c3)C(C)(C)C(=O)N4C)CC2)cc1	CHRM4 antagonist 101
CCOc1ccc(NC(=O)c2cccc(-n3cnnn3)c2)cc1	CHRM4 antagonist 27
CCN(C(=O)CSc1n[nH]c(-c2ccc(OC)cc2)n1)c1c(N)n(Cc2ccccc2)c(=O)[nH]c1=O	none
O=C(NN=C1CCCC1)c1n[nH]c2c1CCC2	CHRM4 PAM 26.6
O=C(O)Cn1c(=O)cnc2ccccc21	CHRM4 antagonist 27
CCCCCC(=O)Nc1cc(S(=O)(=O)N2CCOCC2)ccc1N1CCCC1	M5 PAM 30.1
O=c1[nH]c(C2CCN(S(=O)(=O)c3ccc(S(=O)(=O)NC4CC4)cc3)CC2)nc2c1nnn2Cc1ccccc1	CHRM4 antagonist 63
O=C(OCc1ccccc1)/C(=C/c1ccc(Cl)cc1)NC(=O)c1ccccc1Cl	none
Cc1cccc(N2CCN(CC(=O)Nc3ccc(S(=O)(=O)N4CCOCC4)cc3)CC2)c1C	CHRM5 antagonist 33.8
O=C(CC(c1ccccc1)c1cc(Cl)ccc1O)N1CCCC1 (configuration not stated)	none
N/C(=N\NC(=O)c1cccc(F)c1)c1cc2ccccc2oc1=O	CHRM4 PAM 28.3
CC(C)CC(NS(=O)(=O)OCC(Cl)(Cl)Cl)c1ccccc1 (configuration not stated)	CHRM4 antagonist 30
COC(=O)c1[nH]c2ccc(C)cc2c1NC(=O)CCN1CCN(Cc2ccc3c(c2)OCO3)CC1	CHRM5 antagonist 33
CCOC(=O)N1CCN(C(=O)CCCCn2c(=S)[nH]c3ccsc3c2=O)CC1	CHRM4 PAM 18.7
CCOC(=O)c1c(NC(=S)NC(C)=O)sc(C)c1C	M5 PAM 18.3, CHRM4 PAM 32.0
COc1cccc2c1C(=O)c1c(O)c3c(c(O)c1C2=O)C[C@@](O)(C(=O)CO)C[C@@H]3O[C@H]1C[C@H](N)[C@@H](O)[C@H](C)O1	none
C=C(C)C1CC=C(C)/C(=N/NC(=O)CCC(=O)Nc2ccccc2Cl)C1 (configuration not stated)	none
CCCCN1C(N)=NC[C@@H]1Cc1ccc(O)cc1	none
COc1cc(OC)c(NC(=O)c2c(-c3ccccc3)noc2C)cc1Cl	M5 PAM 18.4
CN(C)S(=O)(=O)c1ccc(-c2csc(N/N=C/c3ccco3)n2)cc1	CHRM4 antagonist 30
O=C1/C(=C\c2ccccc2)CN(C(=O)CCN2CCCCC2)C/C1=C/c1ccccc1	none
O=C1CCCN1c1ccc(S(=O)(=O)Nc2cccnc2)cc1	none
CCCCN1C(=O)/C(=C/C=C2/CC(C)(C)CN2C)SC1=S	CHRM4 agonist 34, CHRM5 antagonist 36, M5 ag 47
COc1ccccc1C(CNc1ncnc2sc(C)c(C)c12)N(C)C (configuration not stated)	CHRM5 antagonist 57
CC[C@H]1O[C@H](C)CC2=C1C(=O)OC(C)(C)O2	CHRM4 PAM 23.3
Cc1ccc(Cl)cc1N1CCN(C(=O)C2CCN(S(=O)(=O)c3c(C)nn(C)c3C)CC2)CC1	CHRM5 antagonist 29.6
CCc1nc2ccc(C(=O)Nc3cccc(OCC(=O)N(C)C)c3)cn2c1N(C)Cc1cc2ccccc2s1	CHRM5 antagonist 33, CHRM4 antagonist 34
O=C(Nc1ccc(Oc2ccccc2)nc1)C1CCN(Cc2cccc(F)c2)CC1	CHRM5 antagonist 30.7
O=C(COc1ccc(C(F)(F)F)cc1[N+](=O)[O-])Nc1cccc(C(F)(F)F)c1	CHRM4 PAM 30
COC(=O)c1cccc(NC(=O)/C=C/c2ccc3c(c2)OCO3)c1	none
Cc1ccc(OCc2ccc(C(=O)NNC(=S)NCC3CCCO3)o2)c([N+](=O)[O-])c1 (configuration not stated)	M5 PAM 19
O=C(Nc1ccc(F)cc1)c1cc(S(=O)(=O)Nc2ccc(F)cc2)cs1	CHRM5 antagonist 32.2
COc1ccc(S(=O)(=O)N2CCC(C(=O)NCCc3ccccc3)CC2)cc1OC	none
CCCCc1nnc(NC(=O)C23CC4CC(CC(NC(C)=O)(C4)C2)C3)s1	CHRM5 antagonist 33.4
Cc1cccc2sc(N(CCCN(C)C)C(=O)c3ccc4ncsc4c3)nc12	CHRM4 antagonist 30, CHRM4 PAM 34
COc1ccc(NC(=S)NC(NC(=O)c2cccc(C)c2)C(Cl)(Cl)Cl)c([N+](=O)[O-])c1 (configuration not stated)	none

From PubChem BioAssay
